Series [1] deals with Rattus norvegicus. The series can be described thus: Distribution of the radio labelled compound in frontal cortex of rat brain after intravenous administration in presence of reboxetine after 60 min. Format: ADME, organism-based. To be noted: in vivo, 1 h. In a few lines:
(§1)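 Male Sprague–Dawley rats (200–250 g) under ketamine/xylazine anaesthesia with tail-vein cannulas. Blocker or none given 15 min before ~20 μCi [123I] tracer iv in 0.2 mL 10% ethanol/saline; blocker dose 4 mg/kg.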

The test system of series [2] is Rattus norvegicus. The series can be described thus: Distribution of the radio labelled compound in hippocampus of rat brain after intravenous administration in presence of reboxetine after 60 min. The class given is ADME, organism-based. Conditions: in vivo, 1 h. The method in brief:
as §1

Series [3] has as its system Rattus norvegicus. The series can be described thus: Distribution in occipital cortex of rat brain after intravenous administration by using [123I]ZIET after 30 min. The class given is ADME, organism-based. To be noted: in vivo, 0.5 h. The method in brief: (§2)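 Male Sprague–Dawley rats (200–250 g), fed ad libitum, given ~20 μCi radiotracer iv via tail-vein cannula in 0.2 mL 10% ethanol/saline under ketamine/xylazine im anesthesia. Killed at 5, 30, 60 or 120 min (n = 5; n = 4 at 120 min). Brain regions dissected, weighed, gamma-counted with dose standards, decay-corrected; mean %ID/g ± SE.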

Series [4] deals with Rattus norvegicus. The series can be described thus: Distribution in rest of rat brain after intravenous administration by using [123I]ZIET after 30 min. The class given is ADME, organism-based. To be noted: in vivo, 0.5 h. The method in brief:
as §2

Series [5] has as its system Rattus norvegicus. The series can be described thus: Distribution in rest of rat brain after intravenous administration by using [123I]ZIET after 60 min. The class given is ADME, organism-based. Conditions: in vivo, 1 h. The method in brief:
as §2

Series [6] has as its system Rattus norvegicus. Description: Distribution in striatum of rat brain after intravenous administration by using [123I]-ZIET after 5 min. To be noted: in vivo. Format: ADME, organism-based. The method in brief:
as §2

For series [7], the system named is Rattus norvegicus. Description: Distribution of the radio labelled compound in brainstem of rat brain after intravenous administration in presence of RTI-113 after 60 min. The class given is ADME, organism-based. Conditions: in vivo, 1 h. The method in brief: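 Male Sprague–Dawley rats (200–250 g), ketamine/xylazine anesthesia, tail-vein cannula. Blocker (4 mg/kg) or nothing given 15 min before iv [123I]ZIET in 10% ethanol/saline. Killed 60 min post-tracer.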

The test system of series [8] is Rattus norvegicus. The series can be described thus: Distribution in hypothalamus of rat brain after intravenous administration by using [123I]ZIET after 30 min. The class given is ADME, organism-based. Conditions: in vivo, 0.5 h. In a few lines:
as §2

The subject of series [9] is Rattus norvegicus. Description: Distribution of the radio labelled compound in rest of rat brain after intravenous administration in presence of reboxetine after 60 min. The class given is ADME, organism-based. To be noted: in vivo, 1 h. The method in brief: as §1
For series [10], the system named is Rattus norvegicus. Description: Distribution of the radio labelled compound in thyroid of rat brain after intravenous administration in presence of citalopram after 60 min. Format: ADME, organism-based, Thyroid gland. To be noted: in vivo, 1 h. The method in brief: as §1
Series [11] has as its system Rattus norvegicus. The series can be described thus: Distribution of the radio labelled compound in hypothalamus of rat brain after intravenous administration in absence of blocker after 60 min. To be noted: in vivo, 1 h. Format: ADME, organism-based. The method in brief: as §1
Series [12] deals with Rattus norvegicus. Description: Distribution in blood of rat brain after intravenous administration by using [123I]ZIET after 120 min. Format: ADME, organism-based. Conditions: in vivo, 2 h. The method in brief:
as §2

For series [13], the system named is Rattus norvegicus. Description: Distribution in cerebellum of rat brain after intravenous administration by using [123I]ZIET after 120 min. The class given is ADME, organism-based. Conditions: in vivo, 2 h. The method in brief:
as §2

Series [14] has as its system Rattus norvegicus. Description: Distribution in frontal cortex of rat brain after intravenous administration by using [123I]-ZIET after 30 min. Format: ADME, organism-based. To be noted: in vivo, 0.5 h. In a few lines:
as §2

The test system of series [15] is Rattus norvegicus. The series can be described thus: Distribution in hippocampus of rat brain after intravenous administration by using [123I]ZIET after 120 min. The class given is ADME, organism-based. To be noted: in vivo, 2 h. In a few lines: as §2
Series [16] deals with Rattus norvegicus. Description: Distribution of the radio labelled compound in hypothalamus of rat brain after intravenous administration in presence of RTI-113 after 60 min. To be noted: in vivo, 1 h. The class given is ADME, organism-based. The method in brief: as §1
The test system of series [17] is Rattus norvegicus. The series can be described thus: Distribution of the radio labelled compound in rest of rat brain after intravenous administration in absence of blocker after 60 min. The class given is ADME, organism-based. To be noted: in vivo, 1 h. The method in brief: as §1
Series [18] can be described thus: Ratio of radioactivity in occipital cortex of rat brain to that of rat cerebellum after intravenous administration after 30 min. Format: functional. In a few lines: (§3)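 Male Sprague–Dawley rats (200–250 g) given ~20 μCi [123I] tracer iv in 0.2 mL 10% ethanol/saline under ketamine/xylazine; killed at 5, 30, 60, 120 min (n = 5; n = 4 at 120 min). Brain regions dissected, gamma counted, decay-corrected to %ID/g; regional uptake divided by cerebellum.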

Series [19] in a line: Ratio of radioactivity in striatum of rat brain to that of rat cerebellum after intravenous administration after 60 min. Format: functional. The method in brief: as §3

As for `COC(=O)C1C(c2ccc(/C=C\[123I])cc2)CC2CCC1N2C` (centres undefined), the Activity was determined as 0.47 with Rattus norvegicus [1]; 0.41 in the series on Rattus norvegicus [2]; 0.76 in the series with Rattus norvegicus [3]; 0.66 in the series with Rattus norvegicus [4]; 0.54 in the series on Rattus norvegicus [5]; 0.39 with Rattus norvegicus [6]. The Activity with Rattus norvegicus [7] was determined as 0.35; in the series with Rattus norvegicus [8], 0.68; in the series with Rattus norvegicus [9] it was 0.34; in the series with Rattus norvegicus [10], 0.93; in the series on Rattus norvegicus [11], 0.42; in the series with Rattus norvegicus [12], 0.38. The Activity with Rattus norvegicus [13] worked out at 0.14; with Rattus norvegicus [14], 0.82; in the series on Rattus norvegicus [15], 0.47; in the series with Rattus norvegicus [16] it was 0.55; in the series on Rattus norvegicus [17] it was 0.37. Moreover, the results for the Ratio in [18] and in series [19] were 1.8 and 2.6, respectively.

The values above are taken from ChEMBL document CHEMBL1149321, “Synthesis, radiosynthesis, and biological evaluation of carbon-11 and iodine-123 labeled 2beta-carbomethoxy-3beta-[4'-((Z)-2-haloethenyl)phenyl]tropanes: candidate radioligands for in vivo imaging of the serotonin transporter” (J Med Chem, 2004).
